# Reference: the M2OR odorant receptor database
# What was measured:
# Conditions in all cases: stereoisomer not certain
# [1] = target: T1, UniProt Q8VGX8
# T1 sequence (whole entry): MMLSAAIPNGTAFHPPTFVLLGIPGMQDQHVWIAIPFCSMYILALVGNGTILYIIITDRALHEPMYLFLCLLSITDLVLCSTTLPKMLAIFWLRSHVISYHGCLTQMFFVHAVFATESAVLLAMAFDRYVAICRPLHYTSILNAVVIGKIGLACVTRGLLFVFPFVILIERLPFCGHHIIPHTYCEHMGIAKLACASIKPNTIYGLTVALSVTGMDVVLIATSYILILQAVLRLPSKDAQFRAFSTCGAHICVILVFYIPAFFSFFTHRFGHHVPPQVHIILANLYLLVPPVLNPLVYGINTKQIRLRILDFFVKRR
# Summary of the method: (§1)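 Each receptor–molecule pair is labelled responsive or non-responsive (inactive) according to whether the original authors judged the measured signal statistically different from baseline. The data were taken from the main text and supplementary material of published papers and checked for typos and inconsistencies. Assay methods differed by source, with transient luciferase assays in mammalian cell lines being common.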
# [2] = target: T2, UniProt Q8VGY6
# T2 sequence (whole entry): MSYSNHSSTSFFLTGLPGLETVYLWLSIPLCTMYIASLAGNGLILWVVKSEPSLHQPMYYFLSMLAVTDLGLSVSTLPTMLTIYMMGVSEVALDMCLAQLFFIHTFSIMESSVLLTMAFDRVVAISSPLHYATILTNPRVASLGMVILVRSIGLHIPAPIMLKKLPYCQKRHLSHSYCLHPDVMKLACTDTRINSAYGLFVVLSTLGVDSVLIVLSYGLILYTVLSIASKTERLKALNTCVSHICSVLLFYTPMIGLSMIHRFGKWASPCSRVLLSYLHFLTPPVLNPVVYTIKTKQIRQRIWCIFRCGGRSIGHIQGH
# Summary of the method: as §1
# [3] = target: T3, UniProt Q8VGZ2
# T3 sequence (whole entry): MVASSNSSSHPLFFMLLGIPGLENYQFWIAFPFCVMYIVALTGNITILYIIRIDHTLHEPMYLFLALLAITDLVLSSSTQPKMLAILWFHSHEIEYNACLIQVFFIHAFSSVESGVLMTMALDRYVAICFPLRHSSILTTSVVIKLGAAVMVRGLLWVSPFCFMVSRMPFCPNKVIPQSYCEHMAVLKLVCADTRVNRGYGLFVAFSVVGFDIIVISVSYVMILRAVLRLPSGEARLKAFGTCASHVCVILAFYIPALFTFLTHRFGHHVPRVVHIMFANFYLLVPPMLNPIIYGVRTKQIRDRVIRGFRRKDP
# Summary of the method: as §1
# [4] = target: T4, UniProt Q8VGZ7
# T4 sequence (whole entry): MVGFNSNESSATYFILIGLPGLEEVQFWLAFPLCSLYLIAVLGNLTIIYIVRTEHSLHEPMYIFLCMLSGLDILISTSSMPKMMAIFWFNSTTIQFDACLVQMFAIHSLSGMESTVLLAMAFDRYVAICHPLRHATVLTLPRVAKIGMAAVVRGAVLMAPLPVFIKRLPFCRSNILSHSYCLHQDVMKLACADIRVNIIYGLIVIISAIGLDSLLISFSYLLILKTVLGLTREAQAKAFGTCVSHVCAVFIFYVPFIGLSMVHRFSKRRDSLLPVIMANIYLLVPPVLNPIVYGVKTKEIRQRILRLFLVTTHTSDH
# Summary of the method: as §1
# [5] = target: T5, UniProt Q8VH10
# T5 sequence (whole entry): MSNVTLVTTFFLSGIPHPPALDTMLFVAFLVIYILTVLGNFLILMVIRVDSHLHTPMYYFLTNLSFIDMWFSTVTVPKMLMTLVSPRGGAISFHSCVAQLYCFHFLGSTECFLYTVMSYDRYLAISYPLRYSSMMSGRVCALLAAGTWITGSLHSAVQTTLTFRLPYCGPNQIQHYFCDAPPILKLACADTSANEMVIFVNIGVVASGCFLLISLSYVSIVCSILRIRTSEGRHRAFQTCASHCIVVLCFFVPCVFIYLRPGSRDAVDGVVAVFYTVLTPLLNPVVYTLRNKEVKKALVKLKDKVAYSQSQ
# Summary of the method: as §1
# [6] = target: T6, UniProt Q8VH16
# T6 sequence (whole entry): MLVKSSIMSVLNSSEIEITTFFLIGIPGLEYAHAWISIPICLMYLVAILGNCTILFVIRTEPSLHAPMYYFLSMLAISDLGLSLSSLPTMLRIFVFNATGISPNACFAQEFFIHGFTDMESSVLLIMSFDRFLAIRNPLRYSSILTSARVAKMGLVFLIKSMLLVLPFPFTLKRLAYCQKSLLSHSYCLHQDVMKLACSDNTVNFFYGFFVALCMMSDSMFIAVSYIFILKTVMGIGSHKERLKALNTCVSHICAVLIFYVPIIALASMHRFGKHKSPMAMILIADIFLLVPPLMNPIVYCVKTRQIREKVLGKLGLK
# Summary of the method: as §1
# [7] = target: T7, UniProt Q8VH20
# T7 sequence (whole entry): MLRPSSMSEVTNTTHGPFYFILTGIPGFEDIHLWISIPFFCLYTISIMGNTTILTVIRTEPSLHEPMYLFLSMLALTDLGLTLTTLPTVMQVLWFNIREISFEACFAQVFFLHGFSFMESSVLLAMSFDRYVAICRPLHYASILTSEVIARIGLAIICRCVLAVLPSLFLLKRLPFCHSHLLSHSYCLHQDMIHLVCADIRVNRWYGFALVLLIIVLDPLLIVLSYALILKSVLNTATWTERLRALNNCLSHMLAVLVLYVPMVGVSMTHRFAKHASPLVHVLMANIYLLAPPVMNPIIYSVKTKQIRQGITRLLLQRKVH
# Summary of the method: as §1
# [8] = target: T8, UniProt Q8VH21
# T8 sequence (whole entry): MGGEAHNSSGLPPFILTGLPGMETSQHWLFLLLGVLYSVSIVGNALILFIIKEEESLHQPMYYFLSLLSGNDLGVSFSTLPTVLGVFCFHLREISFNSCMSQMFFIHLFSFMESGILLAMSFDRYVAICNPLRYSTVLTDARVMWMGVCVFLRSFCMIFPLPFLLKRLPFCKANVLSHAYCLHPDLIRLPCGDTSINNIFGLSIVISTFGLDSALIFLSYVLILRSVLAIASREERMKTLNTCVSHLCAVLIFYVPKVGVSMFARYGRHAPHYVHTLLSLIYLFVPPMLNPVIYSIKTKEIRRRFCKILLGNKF
# Summary of the method: as §1
# [9] = target: T9, UniProt Q8VH18
# T9 sequence (whole entry): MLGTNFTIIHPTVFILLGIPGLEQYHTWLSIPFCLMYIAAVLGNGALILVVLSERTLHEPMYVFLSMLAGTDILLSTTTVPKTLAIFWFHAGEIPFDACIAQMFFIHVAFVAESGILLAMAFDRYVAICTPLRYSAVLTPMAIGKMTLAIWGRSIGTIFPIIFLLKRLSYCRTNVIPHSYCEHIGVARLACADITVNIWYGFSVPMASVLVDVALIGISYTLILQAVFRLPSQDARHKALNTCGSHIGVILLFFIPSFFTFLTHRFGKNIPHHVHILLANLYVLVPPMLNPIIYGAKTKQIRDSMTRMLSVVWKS
# Summary of the method: as §1
# [10] = target: T10, UniProt Q920P1
# T10 sequence (whole entry): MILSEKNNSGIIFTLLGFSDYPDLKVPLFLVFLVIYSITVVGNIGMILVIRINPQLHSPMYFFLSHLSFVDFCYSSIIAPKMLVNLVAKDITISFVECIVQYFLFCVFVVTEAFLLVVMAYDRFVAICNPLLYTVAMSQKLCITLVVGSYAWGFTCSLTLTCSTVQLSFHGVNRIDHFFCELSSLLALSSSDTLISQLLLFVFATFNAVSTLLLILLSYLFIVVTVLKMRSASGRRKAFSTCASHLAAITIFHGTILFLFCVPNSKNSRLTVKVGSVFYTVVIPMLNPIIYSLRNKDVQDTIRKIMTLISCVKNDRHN
# Summary of the method: as §1
# 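Further: active if original authors judged signal statistically different from baseline.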
SMILES,odorant receptor agonist call [1],odorant receptor agonist call [2],odorant receptor agonist call [3],odorant receptor agonist call [4],odorant receptor agonist call [5],odorant receptor agonist call [6],odorant receptor agonist call [7],odorant receptor agonist call [8],odorant receptor agonist call [9],odorant receptor agonist call [10]
CCCCCC(=O)CC,inactive,inactive,inactive,inactive,inactive,inactive,inactive,inactive,,
O=C(c1ccccc1)c1ccccc1,inactive,inactive,inactive,inactive,inactive,inactive,inactive,inactive,,
CCCCCC=O,inactive,inactive,inactive,inactive,inactive,inactive,inactive,inactive,,
CCCCCCCCCCO,inactive,inactive,inactive,inactive,inactive,inactive,inactive,inactive,,
CCCC(C)=O,inactive,inactive,inactive,inactive,inactive,,inactive,,inactive,
O=C(O)CCCCCC(=O)O,inactive,,,,,,,,inactive,
CCC(C(=O)O)c1ccccc1 (stereo not given),inactive,inactive,inactive,inactive,inactive,,inactive,,,
c1ccccc1,inactive,inactive,inactive,inactive,inactive,inactive,inactive,inactive,,inactive
CCCCCCCOC(=O)C(C)C,,,inactive,inactive,,inactive,inactive,inactive,,
OCC=Cc1ccccc1,,,inactive,inactive,,inactive,inactive,inactive,,
COc1nccnc1C,,,inactive,inactive,,inactive,inactive,inactive,,
O=c1ccc2ccccc2o1,inactive,inactive,inactive,inactive,inactive,,inactive,,,
O=C(O)CCCCBr,inactive,,,,,,,,inactive,
CC(C)=CCCC(C)=CCOC(=O)C(C)C,,,inactive,inactive,,inactive,inactive,inactive,,
O=C(O)CCCBr,inactive,,,,,,,,inactive,
CCCCCCC(=O)[O-].[H+],active,inactive,active,inactive,inactive,,active,,active,
C=CC(=C)CCC=C(C)C,,,inactive,inactive,,inactive,inactive,inactive,,
CCc1nccnc1CC,,,inactive,inactive,,inactive,inactive,inactive,,
CCc1ccccc1O,,,inactive,inactive,,inactive,inactive,inactive,,
O=C(O)CCCCCCCCC(=O)O,,,inactive,inactive,,inactive,inactive,inactive,,
CCCC=O,,,inactive,inactive,,inactive,inactive,inactive,,

SMILES,odorant receptor agonist call [1],odorant receptor agonist call [2],odorant receptor agonist call [3],odorant receptor agonist call [4],odorant receptor agonist call [5],odorant receptor agonist call [6],odorant receptor agonist call [7],odorant receptor agonist call [8],odorant receptor agonist call [9],odorant receptor agonist call [10]
O=C(O)CCCCCBr,active,,inactive,inactive,,inactive,active,inactive,inactive,
CC(C)=CCCC(C)=CCO,inactive,inactive,inactive,inactive,inactive,inactive,inactive,inactive,,inactive
CCCCCCCC(=O)[O-].[H+],active,inactive,active,inactive,inactive,,active,,active,
CCCCCCC(=O)OCCCC,,,inactive,inactive,,inactive,inactive,inactive,,
CC(C)=C1CCC(C)CC1=O (stereo not given),,,inactive,inactive,,inactive,inactive,inactive,,
CCCCC=O,,,inactive,inactive,,inactive,inactive,inactive,inactive,
COc1cc(C(=O)O)ccc1O,inactive,active,inactive,inactive,inactive,inactive,inactive,inactive,,inactive
C=C(CC)CCCC(C)(C)O,,,inactive,inactive,,inactive,inactive,inactive,,
CCCC(C)C(=O)OCC (stereo not given),,,inactive,inactive,,inactive,inactive,inactive,,
CCc1ccc(O)cc1,,,inactive,inactive,,inactive,inactive,inactive,,
O=C([O-])CCCCCCC(=O)[O-].[H+].[H+],inactive,,inactive,inactive,,inactive,inactive,inactive,inactive,
CCc1ncc(C)nc1CC,,,inactive,inactive,,inactive,inactive,inactive,,
CC(CC=O)CCCC(C)(C)O (stereo not given),,,inactive,inactive,,inactive,inactive,inactive,,
CCCCCO,inactive,inactive,inactive,inactive,inactive,,inactive,,inactive,
O=C([O-])CCCCCCCC(=O)[O-].[H+].[H+],inactive,,inactive,inactive,,inactive,inactive,inactive,inactive,
CCCCOC(=O)C(C)OC(=O)CCC (stereo not given),inactive,inactive,inactive,inactive,inactive,,inactive,,,
CCCCCCCCC=CC=O,,,inactive,inactive,,inactive,inactive,inactive,,
O=C([O-])CCCCC(=O)[O-].[H+].[H+],inactive,,,,,,,,inactive,
CC=Cc1ccc(OC)cc1,,,inactive,inactive,,inactive,inactive,inactive,,
OCCc1ccccc1,,,inactive,inactive,,inactive,inactive,inactive,,
C=C1C2CCC(C2)C1(C)C (stereo not given),,,inactive,inactive,,inactive,inactive,inactive,,
